Experimental data reported in ChEMBL document CHEMBL3580633, “Benzoxaborole antimalarial agents. Part 4. Discovery of potent 6-(2-(alkoxycarbonyl)pyrazinyl-5-oxy)-1,3-dihydro-1-hydroxy-2,1-benzoxaboroles” (J Med Chem, 2015).

Columns and labels:
[1] = AUC (0 to 2 hrs) in CD1 mouse at 30 mg/kg, po by HPLC coupled to tandem mass spectrometry; type: ADME, organism-based; set-up: dose 30 mg/kg, time < 2 hr, route oral; conditions: in vivo
In short: (§1)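 Adult female CD-1 mice were dosed 10 mg/kg by iv injection or 30 mg/kg by oral gavage, with the compound in 100% saline. Blood samples were collected and drug content was measured by HPLC-tandem MS.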

Mus musculus [2] = test: Oral bioavailability in CD1 mouse at 30 mg/kg by HPLC coupled to tandem mass spectrometry; type: ADME, organism-based; conditions: in vivo; in short: as §1
[3] = Clearance in CD1 mouse at 10 mg/kg, iv by HPLC coupled to tandem mass spectrometry; type: ADME, organism-based; conditions: in vivo; in short: as §1
Plasmodium berghei [4] = test: Antiplasmodial activity against Plasmodium berghei infected in Swiss Webster mouse assessed as mouse survival at 200 mg/kg, po dosed once daily for 4 consecutive days beginning 1 hr after initial infection and measured on day 4 post infection by Giemsa staining method; type: functional
In short: (§2)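 Female Swiss Webster mice (about 20 g) infected ip with 6 × 10^6 P. berghei-infected erythrocytes. Oral gavage once daily for 4 days, starting 1 h after infection. Vehicle PEG300/propylene glycol/water (55/25/20 by weight). Giemsa-smear parasitemia counted daily from day 4. Mice euthanised above 50% parasitemia. Survival followed to day 21, 5 mice per dose, chloroquine 30 mg/kg as reference.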

Plasmodium berghei [5] = test: Antiplasmodial activity against Plasmodium berghei infected in Swiss Webster mouse assessed as mouse survival at 200 mg/kg, po dosed once daily for 4 consecutive days beginning 1 hr after initial infection and measured on day 6 post infection by Giemsa staining method; type: functional; in short: as §2
Plasmodium berghei [6] = test: Antiplasmodial activity against Plasmodium berghei infected in Swiss Webster mouse assessed as mouse survival at 200 mg/kg, po dosed once daily for 4 consecutive days beginning 1 hr after initial infection and measured on day 9 post infection by Giemsa staining method; type: functional; in short: as §2
Plasmodium berghei [7] = test: Antiplasmodial activity against Plasmodium berghei infected in Swiss Webster mouse assessed as mouse survival at 100 mg/kg, po dosed once daily for 4 consecutive days beginning 1 hr after initial infection and measured on day 20 post infection by Giemsa staining method; type: functional; in short: as §2
Plasmodium berghei [8] = test: Antiplasmodial activity against Plasmodium berghei infected in Swiss Webster mouse assessed as mouse survival at 3 mg/kg, po dosed once daily for 4 consecutive days beginning 1 hr after initial infection and measured on day 12 post infection by Giemsa staining method; type: functional; in short: as §2
Mus musculus [9] = test: Cmax in CD1 mouse assessed as 5-(1-hydroxy-1,3-dihydrobenzo[c][1,2]oxaborol-6-yloxy)pyrazine-2-carboxylic acid level at 5 mg/kg, po by HPLC coupled to tandem mass spectrometry; type: ADME, organism-based; set-up: dose 5 mg/kg, route oral; conditions: in vivo
In short: (§3)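 The parent ester was given to adult female CD-1 mice at 5 mg/kg, iv or by oral gavage, in PEG 400/dimethylacetamide/water (45/10/45, pH 5.8). Blood was sampled, and the acid formed from the ester in vivo was quantified by HPLC-tandem MS to derive its PK parameters.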

Mus musculus [10] = test: Tmax in CD1 mouse assessed as 5-(1-hydroxy-1,3-dihydrobenzo[c][1,2]oxaborol-6-yloxy)pyrazine-2-carboxylic acid level at 5 mg/kg, po by HPLC coupled to tandem mass spectrometry; type: ADME, organism-based; conditions: in vivo; in short: as §3
Mus musculus [11] = test: Oral bioavailability in CD1 mouse assessed as 5-(1-hydroxy-1,3-dihydrobenzo[c][1,2]oxaborol-6-yloxy)pyrazine-2-carboxylic acid level at 5 mg/kg by HPLC coupled to tandem mass spectrometry; type: ADME, organism-based; conditions: in vivo; in short: as §3
Mus musculus [12] = test: AUC (0 to infinity) in CD1 mouse assessed as 5-(1-hydroxy-1,3-dihydrobenzo[c][1,2]oxaborol-6-yloxy)pyrazine-2-carboxylic acid level at 5 mg/kg, iv by HPLC coupled to tandem mass spectrometry; type: ADME, organism-based; set-up: dose 5 mg/kg, route intravenous, time infinity; conditions: in vivo; in short: as §3
Plasmodium berghei [13] = test: Antiplasmodial activity against Plasmodium berghei infected in Swiss Webster mouse assessed as mouse survival at 100 mg/kg, po dosed once daily for 4 consecutive days beginning 1 hr after initial infection and measured on day 13 post infection by Giemsa staining method; type: functional; in short: as §2
Plasmodium berghei [14] = test: Antiplasmodial activity against Plasmodium berghei infected in Swiss Webster mouse assessed as mouse survival at 100 mg/kg, po dosed once daily for 4 consecutive days beginning 1 hr after initial infection and measured on day 15 post infection by Giemsa staining method; type: functional; in short: as §2

Work on `O=C(O)c1cnc(Oc2ccc3c(c2)B(O)OC3)cn1` yielded an AUC(0-t) at 2 h [1] of 8620 ng·h/mL, an F (Mus musculus [2]) of 67% and a clearance [3] of 38.8 mL/min/kg.

Compound `NC(=O)c1cnc(Oc2ccc3c(c2)B(O)OC3)cn1` has a survival at 200 mg/kg (Plasmodium berghei [4]) of 100%, a survival at 200 mg/kg (Plasmodium berghei [5]) of 100% and a survival at 200 mg/kg (Plasmodium berghei [6]) of 40%.

Work on `COC(=O)c1cnc(Oc2ccc3c(c2)B(O)OC3)cn1` yielded a survival at 100 mg/kg (Plasmodium berghei [7]) of 0%, a survival at 3 mg/kg (Plasmodium berghei [8]) of 0% and a Cmax (Mus musculus [9]) of 920 ng/mL. For the same compound, the Tmax (Mus musculus [10]) was 15 min, the F (Mus musculus [11]) was 29% and the AUC (Mus musculus [12]) was 990 ng·h/mL. The survival at 100 mg/kg (Plasmodium berghei [13]) was 60% and the survival at 100 mg/kg (Plasmodium berghei [14]) was 40%.
